According to paper PMC6054565 (ACS chemical biology, 2018):

Key:
Assay in all cases: chemiluminescence
Type in all cases: binding
[1] = target: PtYcgR; conditions: read-out: KD^a; 50 nM protein; 50 mM HEPES pH 7.2, 100 mM KCl, 10 mM DTT, 0.1% BSA; 28 °C
Method in brief: (§1)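 Purified from E. coli co-expressing the c-di-GMP phosphodiesterase PdeH. Biosensor (YcgR domain inserted at the 91/92 site of split RLuc8) at 50 nM with c-di-GMP in 100 µL, equilibrated ≥10 min at 28 °C. Injected 20 µL of 60 µM coelenterazine-h in 50 mM HEPES pH 7.2, 100 mM KCl, 300 mM ascorbate. Total luminescence integrated 10 s after a 3 s delay.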

[2] = target: DnYcgR; conditions: read-out: KD^a; 50 nM protein; 50 mM HEPES pH 7.2, 100 mM KCl, 10 mM DTT, 0.1% BSA; 28 °C
Method in brief: as §1

[3] = target: TuYcgR; conditions: read-out: KD^a; 50 nM protein; 50 mM HEPES pH 7.2, 100 mM KCl, 10 mM DTT, 0.1% BSA; 28 °C
Method in brief: as §1

[4] = target: T1, EcYcgR (Escherichia coli, UniProt P76010)
T1 sequence (P76010 1-244): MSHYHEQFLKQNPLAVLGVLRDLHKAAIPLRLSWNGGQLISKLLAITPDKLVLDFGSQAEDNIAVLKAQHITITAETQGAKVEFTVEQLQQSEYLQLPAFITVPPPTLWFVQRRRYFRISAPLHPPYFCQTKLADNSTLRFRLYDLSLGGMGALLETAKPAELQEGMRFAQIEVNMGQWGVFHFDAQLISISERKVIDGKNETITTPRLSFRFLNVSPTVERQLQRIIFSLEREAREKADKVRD
Method in brief: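 Then 20 µL of 60 µM coelenterazine-h (in HEPES/KCl/300 mM ascorbate, equilibrated at RT for at least 30 min) was injected. Total luminescence was integrated for 10 s after a 3 s delay at 28 °C.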

[5] = target: TbYcgR; conditions: read-out: KD^a; 50 nM protein; 50 mM HEPES pH 7.2, 100 mM KCl, 10 mM DTT, 0.1% BSA; 28 °C
Method in brief: as §1

[6] = target: BtYcgR; conditions: read-out: KD^a; 50 nM protein; 50 mM HEPES pH 7.2, 100 mM KCl, 10 mM DTT, 0.1% BSA; 28 °C
Method in brief: as §1

[7] = target: BvYcgR; conditions: read-out: KD^a; 50 nM protein; 50 mM HEPES pH 7.2, 100 mM KCl, 10 mM DTT, 0.1% BSA; 28 °C
Method in brief: as §1

[8] = target: TcYcgR; conditions: read-out: KD^a; 50 nM protein; 50 mM HEPES pH 7.2, 100 mM KCl, 10 mM DTT, 0.1% BSA; 28 °C
Method in brief: as §1

[9] = target: TmYcgR; conditions: read-out: KD^a; 50 nM protein; 50 mM HEPES pH 7.2, 100 mM KCl, 10 mM DTT, 0.1% BSA; 28 °C
Method in brief: as §1

[10] = target: CbYcgR; conditions: read-out: KD^a; 50 nM protein; 50 mM HEPES pH 7.2, 100 mM KCl, 10 mM DTT, 0.1% BSA; 28 °C
Method in brief: as §1

[11] = target: CpYcgR; conditions: read-out: KD^a; 50 nM protein; 50 mM HEPES pH 7.2, 100 mM KCl, 10 mM DTT, 0.1% BSA; 28 °C
Method in brief: as §1

[12] = target: ToYcgR; conditions: read-out: KD^a; 50 nM protein; 50 mM HEPES pH 7.2, 100 mM KCl, 10 mM DTT, 0.1% BSA; 28 °C
Method in brief: as §1

`Nc1nc2c(ncn2[C@@H]2O[C@@H]3COP(=O)(O)O[C@H]4[C@@H](O)[C@H](n5cnc6c(=O)[nH]c(N)nc65)O[C@@H]4COP(=O)(O)O[C@H]3[C@H]2O)c(=O)[nH]1` [c-di-GMP] showed a Kd [1] of under 50 nM, a Kd [2] of 303 ± 15 nM and a Kd [3] of under 50 nM. It also gave a Kd [4] of 354 ± 18 nM, a Kd [5] of under 50 nM and a Kd [6] of 286 ± 17 nM. For the same compound, the Kd [7] was 105 ± 2 nM, the Kd [8] was 59 ± 2 nM and the Kd [9] was under 50 nM. The Kd [10] was under 50 nM, the Kd [11] was under 50 nM and the Kd [12] was 379 ± 23 nM.
